Test results as given in ChEMBL document CHEMBL2440054, “Largazole Arrests Cell Cycle at G1 Phase and Triggers Proteasomal Degradation of E2F1 in Lung Cancer Cells” (ACS Med Chem Lett, 2013).
Active and inactive are the calls of the source. The calls are words filed in the database; no cut-off is given here.

Legend:
[1] = molecular target: Transcription factor E2F1 (Homo sapiens) (UniProt Q01094); experiment: Induction of E2F1 ubiquitination in human A549 cells at 0.1 uM after 8 hrs by immunoprecipitation and Western blotting analysis; format: cell-based
Chain of Transcription factor E2F1 (Homo sapiens) (Q01094 whole entry): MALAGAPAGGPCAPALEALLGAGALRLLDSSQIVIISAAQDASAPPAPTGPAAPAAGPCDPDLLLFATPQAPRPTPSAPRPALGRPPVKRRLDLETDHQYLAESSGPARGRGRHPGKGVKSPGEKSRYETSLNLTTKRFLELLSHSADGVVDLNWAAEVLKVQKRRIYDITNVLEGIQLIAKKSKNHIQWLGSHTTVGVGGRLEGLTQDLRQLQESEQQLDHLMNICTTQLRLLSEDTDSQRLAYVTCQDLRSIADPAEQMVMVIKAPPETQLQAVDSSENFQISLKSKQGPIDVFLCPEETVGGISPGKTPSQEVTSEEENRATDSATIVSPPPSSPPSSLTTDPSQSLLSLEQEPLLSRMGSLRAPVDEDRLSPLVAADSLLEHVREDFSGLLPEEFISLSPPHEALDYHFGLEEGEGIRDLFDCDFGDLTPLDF
In short: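 Lysates of A549 cells given 0.1 μM largazole for 8 h were immunoprecipitated with anti-E2F1 and probed by Western blot with anti-ubiquitin.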

[2] = molecular target: Transcription factor E2F1 (Homo sapiens) (UniProt Q01094); experiment: Induction of E2F1 degradation in human A549 cells at 0.1 uM after 12 hrs by Western blotting analysis in presence of proteasome inhibitor MG-132; format: cell-based
In short: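 A549 cells pretreated 2 h with bortezomib (100 nM) or MG-132 (10 μM), then given largazole 0.1 μM for a further 12 h. Lysates Western blotted for E2F1.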

A549 [3] = experiment: Downregulation of E2F1 in human A549 cell nucleus at 0.1 uM after 6 to 24 hrs by Western blotting analysis; format: functional, cell-based
In short: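 A549 cells exposed to 0.1 μM largazole for indicated times. Cytoplasmic and nuclear fractions separated, then Western blotted for E2F1.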

[4] = molecular target: Transcription factor E2F1 (Homo sapiens) (UniProt Q01094); experiment: Induction of E2F1 translocation from nucleus to cytoplasm in human A549 cells at 0.1 uM after 12 to 24 hrs by DAPI staining-based immunofluorescence analysis; format: cell-based
In short: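 A549 cells given 0.1 μM largazole for 12 to 24 h. Immunofluorescence with anti-E2F1 antibody, nuclei counterstained with DAPI.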

[5] = molecular target: Transcription factor E2F1 (Homo sapiens) (UniProt Q01094); experiment: Induction of E2F1 degradation in human NCI-H1975 cells at 0.1 uM after 12 to 24 hrs by Western blotting analysis; format: cell-based
In short: (§1)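 Each cell line (16-HBE, 95D, L78, H1975, H460) treated with 0.1 μM largazole for indicated times. Lysates Western blotted for E2F1.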

A549 [6] = experiment: Downregulation of E2F1 protein expression in human A549 cells after 12 hrs by Western blotting analysis; format: functional, cell-based
In short: (§2)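 A549 cells treated with 0.1 μM largazole over a time course, or with a range of concentrations for 12 h. Lysates Western blotted for E2F1.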

A549 [7] = experiment: Downregulation of E2F1 protein expression in human A549 cells at 0.1 uM by Western blotting analysis; format: functional, cell-based; details: TDE = time-dependent effect; in short: as §2
A549 [8] = experiment: Downregulation of p21 protein expression in human A549 cells at 0.1 uM after 1 hr by Western blotting analysis in presence of protein synthesis inhibitor cycloheximide; format: functional, cell-based
A549 [9] = experiment: Upregulation of p21 mRNA expression in human A549 cells at 0.1 uM after 12 hrs by RT-PCR analysis; format: functional, cell-based
In short: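 A549 cells at 0.1 μM over a time course. RNA extracted, and p21 mRNA assessed by RT-PCR with specific primers.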

A549 [10] = experiment: Effect on CDK2 protein expression in human A549 cells at 0.1 uM after 6 to 36 hrs by Western blotting analysis; format: functional, cell-based
In short: (§3)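 A549 cells exposed to 0.1 μM largazole over a time course, lysed, and Western blotted for cyclin D1, CDK2, CDK4, p21 and p27.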

A549 [11] = experiment: Effect on CDK4 protein expression in human A549 cells at 0.1 uM after 6 to 36 hrs by Western blotting analysis; format: functional, cell-based; in short: as §3
A549 [12] = experiment: Upregulation of p27 protein expression in human A549 cells at 0.1 uM after 12 hrs by Western blotting analysis; format: functional, cell-based
In short: (§4)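 A549 cells exposed to 0.1 μM over a time course, then lysed and Western blotted for G1 regulators including p21 and p27.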

A549 [13] = experiment: Upregulation of p21 protein expression in human A549 cells at 0.1 uM after 6 hrs by Western blotting analysis; format: functional, cell-based; in short: as §4
A549 [14] = experiment: Induction of apoptosis in human A549 cells assessed as increase in PARP cleavage at 0.1 uM after 48 hrs by Western blotting analysis; format: functional, cell-based
In short: (§5)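 A549 cells exposed to 0.1 μM for a time course, then lysed and Western blotted. Read-outs are pro- and cleaved caspase-9, pro- and active caspase-3, and cleaved PARP.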

A549 [15] = experiment: Induction of apoptosis in human A549 cells assessed as increase in cleaved caspase-3 level at 0.1 uM after 48 hrs by Western blotting analysis; format: functional, cell-based; in short: as §5
A549 [16] = experiment: Induction of apoptosis in human A549 cells assessed as effect on caspase-8 protein expression at 0.1 uM after 48 hrs by Western blotting analysis; format: functional, cell-based
In short: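 A549 cells given largazole 0.1 μM for indicated times, lysed, and Western blotted for pro-/cleaved caspase-9, caspase-8, pro-/active caspase-3 and PARP.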

NCI-H460 [17] = experiment: Cell cycle arrest in human NCI-H460 cells assessed as accumulation at G1 phase at 0.1 uM after 24 hrs by propidium iodide staining-based flow cytometric analysis (reference value: 58.9%); format: functional
NCI-H460 [18] = experiment: Cell cycle arrest in human NCI-H460 cells assessed as accumulation at G2 phase at 0.06 uM after 24 hrs by propidium iodide staining-based flow cytometric analysis (reference value: 9.5%); format: functional
A549 [19] = experiment: Cell cycle arrest in human A549 cells assessed as accumulation at G2 phase at 0.1 uM after 24 hrs by propidium iodide staining-based flow cytometric analysis (reference value: 3.7%); format: functional
A549 [20] = experiment: Cell cycle arrest in human A549 cells assessed as accumulation at S phase at 0.1 uM after 24 hrs by propidium iodide staining-based flow cytometric analysis (reference value: 48%); format: functional
A549 [21] = experiment: Cell cycle arrest in human A549 cells assessed as accumulation at G2 phase at 0.06 uM after 24 hrs by propidium iodide staining-based flow cytometric analysis (reference value: 3.7%); format: functional
A549 [22] = experiment: Cell cycle arrest in human A549 cells assessed as accumulation at S phase at 0.06 uM after 24 hrs by propidium iodide staining-based flow cytometric analysis (reference value: 48%); format: functional
NCI-H460 [23] = experiment: Growth inhibition of human NCI-H460 cells at 0.1 uM after 24 to 48 hrs by trypan blue exclusion assay; format: functional, cell-based
In short: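 Cells treated with largazole for indicated times. Viability evaluated by trypan blue exclusion.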

A549 [24] = experiment: Cytotoxicity against human A549 cells assessed as inhibition of colony formation pretreated for 24 hrs followed by seeding measured after 10 days by clonogenic assay; format: functional, cell-based
In short: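 Soft-agar clonogenic assay. Cells pretreated 24 h with largazole or DMSO, then seeded in 0.3% soft agar upper layer over 0.6% soft agar lower layer. Colonies counted by microscope after 10 days. Mean ± SD of three independent experiments.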

[25] = Cytotoxicity against human 16HBE cells after 48 hrs by CCK-8 assay; format: cell-based; details: 16HBE14o-
In short: (§6)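 Cells treated with a range of largazole concentrations for 48 h. Proliferation read by CCK-8 assay; IC50 derived from the concentration series.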

[26] = Cytotoxicity against human GLC82 cells after 48 hrs by CCK-8 assay; format: functional, cell-based; details: GLC82, 48 h; in short: as §6
[27] = molecular target: Transcription factor E2F1 (Homo sapiens) (UniProt Q01094); experiment: Induction of E2F1 degradation in human NCI-H460 cells at 0.1 uM after 12 to 24 hrs by Western blotting analysis; format: cell-based; in short: as §1
[28] = molecular target: Histone deacetylase 1 (Homo sapiens) (UniProt Q13547); details: 16HBE, 0.1 uM
Chain of Histone deacetylase 1 (Homo sapiens) (Q13547 whole entry): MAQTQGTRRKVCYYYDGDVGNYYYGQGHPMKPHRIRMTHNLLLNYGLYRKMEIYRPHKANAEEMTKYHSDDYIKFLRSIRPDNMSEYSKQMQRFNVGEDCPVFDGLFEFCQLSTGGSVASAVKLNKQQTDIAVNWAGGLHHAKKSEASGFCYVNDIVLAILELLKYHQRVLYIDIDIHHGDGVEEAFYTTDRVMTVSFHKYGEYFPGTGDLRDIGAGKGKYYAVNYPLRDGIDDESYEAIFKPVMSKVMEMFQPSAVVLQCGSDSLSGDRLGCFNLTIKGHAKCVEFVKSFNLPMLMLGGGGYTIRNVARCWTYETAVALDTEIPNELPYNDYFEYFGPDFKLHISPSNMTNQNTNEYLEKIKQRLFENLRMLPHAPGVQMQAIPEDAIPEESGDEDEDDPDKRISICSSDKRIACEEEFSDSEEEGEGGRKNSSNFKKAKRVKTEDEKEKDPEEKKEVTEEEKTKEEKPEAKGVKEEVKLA

[29] = molecular target: Histone deacetylase 1 (Homo sapiens) (UniProt Q13547); details: NCI-H1975, 0.1 uM
[30] = molecular target: Histone deacetylase 1 (Homo sapiens) (UniProt Q13547); details: A549, 0.1 uM
[31] = molecular target: Histone deacetylase 1 (Homo sapiens) (UniProt Q13547); details: A549, 0.1 uM; remark: listed apart in the source

CCCCCCCC(=O)SCC/C=C/[C@@H]1CC(=O)NCc2nc(cs2)C2=N[C@@](C)(CS2)C(=O)N[C@@H](C(C)C)C(=O)O1 [LARGAZOLE]
Activity [1]: Active | Activity [2]: inactive | Activity (A549 [3]): Active | Activity [4]: Active | Activity [5]: Active | Activity (A549 [6]): Dose-dependent effect | Activity (A549 [7]): tde | Activity (A549 [8]): inactive | Activity (A549 [9]): Active | Activity (A549 [10]): inactive | Activity (A549 [11]): inactive | Activity (A549 [12]): Active | Activity (A549 [13]): Active | Activity (A549 [14]): Active | Activity (A549 [15]): Active | Activity (A549 [16]): inactive | Activity (NCI-H460 [17]): 84.1% | Activity (NCI-H460 [18]): 10.8% | Activity (A549 [19]): 3.3% | Activity (A549 [20]): 8.5% | Activity (A549 [21]): 3.1% | Activity (A549 [22]): 6.5% | growth inhibition (GI) (NCI-H460 [23]): Active | inhibition (A549 [24]): Dose-dependent effect | IC50 [25]: > 10000 nM | IC50 [26]: 190 nM | Activity [27]: Active | inhibition [28]: Active | inhibition [29]: Active | inhibition [30]: Active | inhibition [31]: Active
